This is an account of results in PMC7787347 (Journal of medicinal chemistry, 2018).

“Also recorded” adds a separate entry of the source.

In one series the target is T1, β-catenin/BCL9 PPI (Homo sapiens, UniProt P35222).
T1 sequence (P35222 1-781): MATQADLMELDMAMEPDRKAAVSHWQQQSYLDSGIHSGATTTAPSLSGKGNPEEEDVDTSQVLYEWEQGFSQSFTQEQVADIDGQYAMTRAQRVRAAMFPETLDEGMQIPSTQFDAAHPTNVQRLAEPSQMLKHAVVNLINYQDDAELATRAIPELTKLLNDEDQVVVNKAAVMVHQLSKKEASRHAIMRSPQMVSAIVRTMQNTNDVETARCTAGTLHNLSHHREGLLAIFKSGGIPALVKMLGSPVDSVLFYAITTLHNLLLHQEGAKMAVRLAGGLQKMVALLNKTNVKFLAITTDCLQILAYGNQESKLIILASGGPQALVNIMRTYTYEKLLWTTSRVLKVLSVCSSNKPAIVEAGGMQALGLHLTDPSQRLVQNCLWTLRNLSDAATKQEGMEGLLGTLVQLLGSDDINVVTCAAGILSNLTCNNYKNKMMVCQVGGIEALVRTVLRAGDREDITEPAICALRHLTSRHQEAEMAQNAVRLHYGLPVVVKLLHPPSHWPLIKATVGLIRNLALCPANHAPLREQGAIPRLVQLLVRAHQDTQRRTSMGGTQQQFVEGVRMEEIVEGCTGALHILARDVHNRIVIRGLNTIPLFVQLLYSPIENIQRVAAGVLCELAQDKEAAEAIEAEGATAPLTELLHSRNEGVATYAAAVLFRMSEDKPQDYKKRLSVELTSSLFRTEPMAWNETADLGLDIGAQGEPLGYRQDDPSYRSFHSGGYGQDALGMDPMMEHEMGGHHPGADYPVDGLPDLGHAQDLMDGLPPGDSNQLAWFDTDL
Briefly: AlphaScreen competitive inhibition assay, β-catenin/BCL9 PPI. In kind it is binding. Particulars: in words. (In general: Bead proximity is the source of the signal in Alpha formats.)

The next series has as its target T2, β-catenin/E-cadherin PPI (Homo sapiens, UniProt P35222).
T2 sequence (P35222 1-781): T1 sequence (P35222 1-781)
Description: AlphaScreen selectivity assay, β-catenin/E-cadherin PPI. In kind it is binding. Particulars: for selectivity of BCL9/cadherin: ratio of Ki β-catenin/E-cadherin over Ki β-catenin/BCL9.

The test system of series [1] is FOPFlash luciferase reporter (three mutant Tcf4 binding sites) in β-catenin activated HEK293 cells. Description: FOPFlash luciferase reporter assay. It is filed as cell-based. Particulars: in words; for effect on FOPFlash luciferase reporter activity: β-catenin activated HEK293 cells. In general terms: A reporter such as luciferase makes a cellular process visible.
The test system of series [2] is Axin2, LEF1, cyclin D1 mRNA in SW480 cells. Description: qPCR of Wnt target gene mRNA expression. It is filed as cell-based, human. The conditions noted are these: 24 h, in words. Background: In qPCR the cycle at which signal appears reflects the starting amount.
Series [3] relates to cyclin D1, c-myc, active β-catenin (ABC), total β-catenin in SW480 cells. Briefly: Western blot of protein expression. In kind it is cell-based. The conditions noted are these: 24 h, in words.
A further series concerns SW480 cells. Description: LDH release cytotoxicity assay. It is filed as cell-based. The conditions noted are these: 4 h incubation, in words. The method, boiled down: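 SW480 cells were seeded at 2 × 10^4 cells/well, held overnight at 37 °C, then exposed to various concentrations of test compound for 4 h. The culture supernatant was reacted with the commercial LDH kit reagents and read at 490 nm. Percent cytotoxicity was calculated from experimental, background and maximum LDH release. Run in triplicate.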

The next series relates to HCT116 cells. Briefly: Cell-bound. The conditions noted are these: 5 mL DMEM with 10% FBS. It is filed as in vitro ADME.
The subject of series [4] is full-length β-catenin/full-length BCL9 PPI in HCT116 cell lysates. Description: Co-IP in cell lysates. It is filed as cell-based. Particulars: 4 h incubation with HCT116 cell lysates, in words.
Series [5] deals with β-catenin/BCL9 PPI in HCT116 cells. Briefly: Co-IP in whole cells. In kind it is cell-based. Particulars: 24 h, in words.
The next series has as its target BCL9 (Homo sapiens) (UniProt O00512). The conditions noted are these: cited from earlier work.
In another series the test system is SW480. Particulars: read-out: MTs IC50 ± SD SW480; Wnt/β-catenin hyperactive, 72 h; cited from earlier work.
A further series concerns HCT116. Particulars: read-out: MTs IC50 ± SD HCT116; Wnt/β-catenin hyperactive, 72 h; cited from earlier work.
For a further series, the system named is MDA-MB-231. The conditions noted are these: read-out: MTs IC50 ± SD MDA-MB-231; Wnt/β-catenin hyperactive, 72 h; cited from earlier work.
For another series, the system named is A549. Particulars: read-out: MTs IC50 ± SD normal Wnt A549, 72 h; cited from earlier work.
For the next series, the system named is MDA-MB-231 cells. The conditions noted are these: cited from earlier work.
In another series the test system is β-catenin. The conditions noted are these: in words; cited from earlier work.
Another series deals with BCL9 HD2 domain. Particulars: in words; cited from earlier work.

Sequence of BCL9 (Homo sapiens) (O00512 whole entry): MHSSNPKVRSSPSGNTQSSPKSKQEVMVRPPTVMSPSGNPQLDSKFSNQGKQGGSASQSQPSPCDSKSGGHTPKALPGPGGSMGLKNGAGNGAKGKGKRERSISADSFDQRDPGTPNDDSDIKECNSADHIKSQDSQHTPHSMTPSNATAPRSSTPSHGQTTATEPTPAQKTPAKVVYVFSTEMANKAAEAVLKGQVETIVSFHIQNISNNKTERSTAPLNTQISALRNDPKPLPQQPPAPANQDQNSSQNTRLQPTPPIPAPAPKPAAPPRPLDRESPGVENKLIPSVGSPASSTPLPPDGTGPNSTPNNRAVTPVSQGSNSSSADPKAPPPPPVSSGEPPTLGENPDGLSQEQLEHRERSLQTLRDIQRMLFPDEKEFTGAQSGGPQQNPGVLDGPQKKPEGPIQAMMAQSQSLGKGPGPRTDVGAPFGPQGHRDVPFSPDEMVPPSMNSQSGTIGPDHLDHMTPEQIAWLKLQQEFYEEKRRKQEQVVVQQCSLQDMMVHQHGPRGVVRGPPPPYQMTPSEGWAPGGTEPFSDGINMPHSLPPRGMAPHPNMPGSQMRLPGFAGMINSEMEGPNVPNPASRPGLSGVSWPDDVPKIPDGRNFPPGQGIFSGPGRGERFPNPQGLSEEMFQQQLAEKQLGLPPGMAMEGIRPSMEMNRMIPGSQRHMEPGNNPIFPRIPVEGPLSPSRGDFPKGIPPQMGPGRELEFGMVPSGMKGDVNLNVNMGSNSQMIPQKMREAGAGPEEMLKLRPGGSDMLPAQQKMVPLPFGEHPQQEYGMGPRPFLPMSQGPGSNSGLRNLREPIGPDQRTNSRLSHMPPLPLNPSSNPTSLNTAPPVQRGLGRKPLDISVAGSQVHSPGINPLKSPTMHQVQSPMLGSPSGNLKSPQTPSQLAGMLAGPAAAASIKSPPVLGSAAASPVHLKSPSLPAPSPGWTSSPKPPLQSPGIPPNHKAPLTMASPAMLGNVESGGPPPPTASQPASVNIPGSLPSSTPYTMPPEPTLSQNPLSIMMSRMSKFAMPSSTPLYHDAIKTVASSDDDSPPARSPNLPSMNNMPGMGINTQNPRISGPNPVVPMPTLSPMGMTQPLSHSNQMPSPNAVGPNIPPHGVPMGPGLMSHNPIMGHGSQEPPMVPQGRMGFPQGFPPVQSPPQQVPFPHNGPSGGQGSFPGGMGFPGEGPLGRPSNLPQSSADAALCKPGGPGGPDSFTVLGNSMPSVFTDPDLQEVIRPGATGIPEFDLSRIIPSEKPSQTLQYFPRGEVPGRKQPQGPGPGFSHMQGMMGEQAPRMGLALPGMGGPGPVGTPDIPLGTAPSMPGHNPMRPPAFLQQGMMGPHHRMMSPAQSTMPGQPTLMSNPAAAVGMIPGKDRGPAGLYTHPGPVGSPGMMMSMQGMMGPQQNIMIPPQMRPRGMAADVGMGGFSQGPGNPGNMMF

For `Cl.Cl.O=C(Nc1ccc(O[C@H]2CCNC2)c(-c2cccc(-c3nn[nH]n3)c2)c1)c1ccc(O[C@H]2CCNC2)c(-c2ccc(F)c(F)c2)c1` [Compound 27, 3′,4′-Difluoro-6-((S)-pyrrolidin-3-yloxy)-N-(6-((S)-pyrrolidin-3-yloxy)-3′-(2H-tetrazol-5-yl)-[1,1′-biphenyl]-3-yl)-[1,1′-biphenyl]-3-carboxamide Dihydrochloride], on β-catenin/BCL9 PPI, the “AlphaScreen biochemical inhibitory activity compared with 1” value is “comparable with that of 1”.

Turning to `Cl.Cl.O=C(Nc1ccc(O[C@@H]2CCNC2)c(-c2cccc(-c3nn[nH]n3)c2)c1)c1ccc(O[C@H]2CCNC2)c(-c2ccc3ccsc3c2)c1` [Compound 30, (R)-3-((5-(3-(Benzo[b]thiophen-6-yl)-4-(((S)-pyrrolidin-1-ium-3-yl)oxy)benzamido)-3′-(2H-tetrazol-5-yl)-[1,1′-biphenyl]-2-yl)oxy)-pyrrolidin-1-ium Chloride], the “AlphaScreen biochemical inhibitory activity compared with 1” value at β-catenin/BCL9 PPI is listed as “comparable with that of 1”. On β-catenin/E-cadherin PPI, the Ki (usually the dissociation constant of the complex between target and ligand, obtained from inhibition or displacement) was more than 915 µM; the “selectivity of BCL9/cadherin” value is more than 570 fold. Moreover, the “effect on FOPFlash luciferase reporter activity” value in [1] is listed as “specific for the Wnt/β-catenin signaling pathway”.

With `Cl.Cl.O=C(Nc1ccc(O[C@H]2CCNC2)c(-c2ccc(F)cc2)c1)c1ccc(O[C@H]2CCNC2)c(-c2ccc3ccsc3c2)c1` [Compound 3, 3-(Benzo[b]thiophen-6-yl)-N-(4′-fluoro-6-(((S)-pyrrolidin-3-yl)-oxy)-[1,1′-biphenyl]-3-yl)-4-(((S)-pyrrolidin-3-yl)oxy)benzamide Dihydrochloride], in [2], the “mRNA expression of Wnt target genes Axin2, cyclin D1 and LEF1” value is listed as “dose-dependently inhibited”; the “mRNA expression of house-keeper gene HPRT” value was “did not inhibit”. In series [3], the “level of E-cadherin-bound β-catenin (total β-catenin)” value was “no effect”; the “level of the active form of β-catenin (ABC)” value is on record as “inhibit the level of the active form of β-catenin (ABC)”; the “protein expression levels of cyclin D1 and c-myc” value is on record as “significantly decreased”.

Turning to `Cl.Cl.O=C(Nc1ccc(O[C@@H]2CCNC2)c(-c2cccc(-c3nn[nH]n3)c2)c1)c1ccc(O[C@H]2CCNC2)c(-c2ccc(F)c(F)c2)c1` [Compound 29, 3′,4′-Difluoro-6-(((S)-pyrrolidin-3-yl)oxy)-N-(6-(((R)-pyrrolidin-3-yl)oxy)-3′-(2H-tetrazol-5-yl)-[1,1′-biphenyl]-3-yl)-[1,1′-biphenyl]-3-carboxamide Dihydrochloride], at β-catenin/E-cadherin PPI, the Ki was more than 915 µM and the “selectivity of BCL9/cadherin” value was more than 1900 fold. The “cytotoxicity in LDH release assay” value with SW480 cells is on record as “did not exhibit cytotoxicity; also recorded: did not show cytotoxicity”. The “effect on FOPFlash luciferase reporter activity up to 200 μM” value in series [1] (up to the concentration of 200 μM) is on record as “no effect”. Besides, the “effect on FOPFlash luciferase reporter activity” value in series [1] is listed as “specific for the Wnt/β-catenin signaling pathway”. Further, in the series on HCT116 cells (6 h incubation at 4 °C), the “cell-bound concentration at 4 °C” value is listed as 5.1 nmol/million HCT116 cells. Also, in the series on HCT116 cells (6 h incubation, input concentration 50 μM), the “cell-bound concentration at 37 °C” value was 6.6 nmol/million HCT116 cells. For the same molecule, in series [2], the “mRNA expression of Wnt target genes Axin2, cyclin D1 and LEF1” value is given as “dose-dependently inhibited”; the “mRNA expression of house-keeper gene HPRT” value was “did not inhibit”. For the same molecule, in series [3], the “level of E-cadherin-bound β-catenin (total β-catenin)” value is recorded as “no effect”; the “level of the active form of β-catenin (ABC)” value is “inhibit the level of the active form of β-catenin (ABC)”; the “protein expression levels of cyclin D1 and c-myc” value is recorded as “significantly decreased”. The “disruption of full-length β-catenin/full-length BCL9 PPI” value in series [4] was “dose-dependently disrupt”. In addition, the “disruption of β-catenin/BCL9 PPI in cells” value in series [5] is listed as “inhibited the β-catenin/BCL9 PPI in a dose-dependent manner”.

For the molecule β-catenin (from UniProt P35222), the Kd (in general, the free concentration of one partner at which half of the binding sites on the other are occupied at equilibrium, for simple one-to-one binding) with BCL9 (Homo sapiens) was 0.47 µM.

For the molecule `Cl.Cl.O=C(Nc1ccc(O[C@H]2CCNC2)c(-c2ccc(F)cc2)c1)c1ccc(O[C@H]2CCNC2)c(-c2ccc(F)c(F)c2)c1` [Compound 1], the IC50 – broadly, the concentration that inhibits the measured activity by half – with SW480 is 3.5 ± 0.32 µM; in the series on HCT116, 3.1 ± 0.83 µM; in the series with MDA-MB-231, 2.3 ± 0.25 µM; in the series with A549, 8.8 ± 0.62 µM. In the series on MDA-MB-231 cells (6 h incubation at 4 °C, 5 mL DMEM with 10% FBS), the “cell-bound concentration at 4 °C” value is listed as 1 nmol/million MDA-MB-231 cells. The “cell-bound concentration at 37 °C” value with MDA-MB-231 cells (6 h incubation, 5 mL DMEM with 10% FBS, input concentration 2 μM) is given as 6.7 nmol/million MDA-MB-231 cells. Besides, in the series on MDA-MB-231 cells (MDA-MB-231 cells), the “amount bound with the cell membrane by the nonspecific manner” value is reported as 15%. In the series with β-catenin, the “binding with β-catenin in ITC” value is given as “bind with β-catenin”. Besides, the “binding with BCL9 HD2 domain in ITC” value in the series with BCL9 HD2 domain is given as “not the BCL9 HD2 domain”.
